# Measured values taken from ChEMBL document CHEMBL1687863, “Terpenoids and norlignans from Metasequoia glyptostroboides” (J Nat Prod, 2011).
# pIC50: −log10 of the molar value.
# Tested on: HL-60
# Assay: Cytotoxicity against human HL60 cells after 48 hrs by MTT assay
# Type: functional, cell-based
# Settings: HL-60, 48 h
# Summary of the method: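 Cells seeded 12 h before treatment, then exposed continuously to a range of compound concentrations for 48 h. MTT added for a further 4 h, followed by 20% SDS and 12 h at room temperature. OD read at 595 nm; IC50 calculated by the Reed and Muench method.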
row,Compound,pIC50
1,C=C[C@]1(C)CC2=C(C[C@@H]1O)[C@@]1(C)CCC[C@@](C)(C(=O)O)[C@@H]1CC2,< 4.40
2,C=C1C=C[C@@H](C(C)C)[C@]12CC=C(C(=O)O)CC2,< 4.40
3,COc1ccc([C@H]2[C@@H]([C@H](O)c3ccc(OC)c(OC)c3)OC[C@H]2O)cc1,< 4.40
4,COc1ccc([C@H]2[C@@H]([C@H](OC(=O)[C@](OC)(c3ccccc3)C(F)(F)F)c3ccc(OC)c(OC)c3)OC[C@H]2OC(=O)[C@](OC)(c2ccccc2)C(F)(F)F)cc1,< 4.40
5,COc1ccc([C@H]2[C@@H]([C@H](OC(=O)[C@@](OC)(c3ccccc3)C(F)(F)F)c3ccc(OC)c(OC)c3)OC[C@H]2OC(=O)[C@@](OC)(c2ccccc2)C(F)(F)F)cc1,< 4.40
6,C=CC(=C)CC[C@@H]1[C@@]2(C)CCC[C@](C)(COC(=O)/C=C/c3ccc(O)cc3)[C@@H]2CC[C@@]1(C)O,4.84
7,C=C(C)C(CC)CC[C@@H](C)[C@H]1CC[C@@]2(C)[C@@H]3CC[C@@H](C(C)(C)O)[C@@]4(CCC(=O)O)C[C@@]34CC[C@]12C (some centres not stated) [METASEGLYPTORIN A],< 4.40
8,COc1cc(/C=C/[C@@H](c2ccc(O)c(OC)c2)[C@H](O)CO)ccc1O [METASEQUIRIN D],< 4.40
9,COc1cc([C@H]2[C@@H]([C@H](O)c3ccc(O)c(OC)c3)OC[C@H]2O)ccc1O [METASEQUIRIN E],< 4.40
10,COc1cc([C@@H](O)[C@H]2OC[C@@H](O)[C@H]2c2ccc(O)cc2)ccc1O [METASEQUIRIN F],< 4.40
11,C=C1CC[C@H]2[C@](C)(O)[C@H](C)CC[C@]2(C)[C@H]1CC/C(C)=C/C(=O)O [METASEQUOIC ACID C],< 4.40
12,OC[C@@H](O)[C@@H](/C=C/c1ccc(O)cc1)c1ccc(O)c(O)c1 [SEQUIRIN C],5.26
